Data taken from ChEMBL document CHEMBL3875153, “Design and synthesis of isatin/triazole conjugates that induce apoptosis and inhibit migration of MGC-803 cells” (Eur J Med Chem, 2016).

Key:
[1] = Cytotoxicity against human GES-1 cells assessed as growth inhibition after 72 hrs by CCK8 assay; format: toxicity, cell-based, GES1; conditions: for IC50 at 72 h: human, GES-1 cells
Method in brief: (§1)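 Exponentially growing cells were trypsinized and seeded at 2 × 10^4 cells/mL (100 µL/well). After 24 h, medium was replaced with compound at 0.5–256 µM (twofold steps). Plates were incubated 72 h at 37 °C, 5% CO2, then with CCK-8 for 4 h. A450 was read. Three independent runs; IC50 given as mean and SD.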

[2] = Cytotoxicity against human HL-7702 cells assessed as growth inhibition after 72 hrs by CCK8 assay; format: toxicity, cell-based, L02; conditions: for IC50 at 72 h: human, HL-7702 cells; method in brief: as §1
[3] = Cytotoxicity against human SW780 cells assessed as growth inhibition after 72 hrs by CCK8 assay; format: functional, cell-based; method in brief: as §1
[4] = Cytotoxicity against human MCF7 cells assessed as growth inhibition after 72 hrs by CCK8 assay; format: functional, cell-based; method in brief: as §1
[5] = Cytotoxicity against human MGC803 cells assessed as growth inhibition after 72 hrs by CCK8 assay; format: functional, cell-based, MGC-803; method in brief: as §1
[6] = Cytotoxicity against human TE1 cells assessed as growth inhibition after 72 hrs by CCK8 assay; format: functional, cell-based, TE-1; method in brief: as §1
[7] = Homo sapiens, SW780, 72 h, read-out: IC50
[8] = Homo sapiens, MCF7, 72 h, read-out: IC50
[9] = Homo sapiens, MGC-803, 72 h, read-out: IC50
[10] = Homo sapiens, TE-1, 72 h, read-out: IC50

O=c1[nH]cc(F)c(=O)[nH]1 [FLUOROURACIL]
IC50 at 72 h [1]: 13.8 µM
IC50 at 72 h [2]: 12.8 µM
IC50 [3, 7]: 6.99 µM
IC50 [4, 8]: 13.2 µM
IC50 [5, 9]: 10.6 µM
IC50 [6, 10]: 17.3 µM

O=C1C(=O)N(Cc2cn(CC(=O)N3CCOCC3)nn2)c2c(Cl)ccc(Cl)c21
IC50 at 72 h [1]: > 128 µM
IC50 at 72 h [2]: > 128 µM
IC50 [3, 7]: 113 µM
IC50 [4, 8]: 146 µM
IC50 [5, 9]: 51.7 µM
IC50 [6, 10]: 119 µM

CC(C)(C)OC(=O)N1CCN(C(=O)Cn2cc(CN3C(=O)C(=O)c4c(Cl)ccc(Cl)c43)nn2)CC1
IC50 at 72 h [1]: 84.2 µM
IC50 at 72 h [2]: 42 µM
IC50 [3, 7]: > 128 µM
IC50 [4, 8]: 46.9 µM
IC50 [5, 9]: 22 µM
IC50 [6, 10]: 39.2 µM

O=C1C(=O)N(Cc2cn(CC(=O)N3CCNCC3)nn2)c2c(Cl)ccc(Cl)c21
IC50 ([1]; ges1): Nd(Insoluble)
IC50 ([2]; l02): Nd(Insoluble)
IC50 ([3]; sw780): Nd(Insoluble)
IC50 ([4]; mcf7): Nd(Insoluble)
IC50 ([5]; mgc-803): Nd(Insoluble)
IC50 ([6]; te-1): Nd(Insoluble)

O=C(Cn1cc(CN2C(=O)C(=O)c3c(Cl)ccc(Cl)c32)nn1)Nc1ccccc1
IC50 at 72 h [1]: 24.9 µM
IC50 at 72 h [2]: 24.9 µM
IC50 [3, 7]: 27 µM
IC50 [4, 8]: 38.5 µM
IC50 [5, 9]: 17.5 µM
IC50 [6, 10]: 30.6 µM
